Source: ChEMBL document CHEMBL2057089, “Design and synthesis of novel p38α MAP kinase inhibitors: discovery of pyrazole-benzyl ureas bearing 2-molpholinopyrimidine moiety” (Bioorg Med Chem Lett, 2012)

What was measured:
[1] = target: Mitogen-activated protein kinase 14 (Homo sapiens, UniProt Q16539); assay: Inhibition of human recombinant P38alpha-mediated ATF2 phosphorylation after 1 hr
[2] = Antiinflammatory activity in human whole blood cells assessed as inhibition of LPS-induced TNFalpha production after 4 hrs by time-resolved fluorescence assay; type: functional, cell-based
Procedure, shortened: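 Freshly drawn heparinized human whole blood was given compound diluted in human serum AB and preincubated 1 h at 37 °C. It was then stimulated with LPS (200 ng/mL, E. coli O111:B4) for 4 h at 37 °C. Supernatant TNF-α was read by homogeneous time-resolved fluorescence.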

[3] = test system: Mus musculus; assay: Antiinflammatory activity in BALB/c mouse model of endotoxic shock assessed as inhibition of LPS-induced TNFalpha production at 50 mg/kg, po administered 30 mins before LPS challenge measured after 60 mins by ELISA; type: functional
Procedure, shortened: (§1)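 Male BALB/c mice, 8 weeks old, were dosed orally at 10 mL/kg. Controls received vehicle (27% hydroxypropyl-β-cyclodextrin, 10 mL/kg). LPS (1 mg/kg) was injected i.p. 30 min after dosing. Blood was taken 60 min after LPS, and serum was separated for TNF-α measurement.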

[4] = test system: Mus musculus; assay: Antiinflammatory activity in BALB/c mouse model of endotoxic shock assessed as inhibition of LPS-induced TNFalpha production at 100 mg/kg, po administered 30 mins before LPS challenge measured after 60 mins by ELISA; type: functional; procedure, shortened: as §1
[5] = test system: Mus musculus; assay: Hepatotoxicity in Crlj:CD1(ICR) mouse assessed as change in plasma ALT level at 500 mg/kg, po administered for 5 consecutive days measured 24 hrs post final dosing (reference value: 24 +/- 4 U/L); type: toxicity, organism-based; parameters: dose 500 mg/kg, route oral; conditions: in vivo
[6] = test system: Mus musculus; assay: Hepatotoxicity in Crlj:CD1(ICR) mouse assessed as change in plasma AST level at 2000 mg/kg, po administered for 5 consecutive days measured 24 hrs post final dosing (reference value: 45 +/- 11 U/L); type: toxicity, organism-based; parameters: dose 2000 mg/kg, route oral; conditions: in vivo
[7] = test system: Mus musculus; assay: Antiinflammatory activity in po dosed BALB/c mouse model of endotoxic shock assessed as inhibition of LPS-induced TNFalpha production administered 30 mins before LPS challenge measured after 60 mins by ELISA
[8] = test system: Mus musculus; assay: Hepatotoxicity in Crlj:CD1(ICR) mouse assessed as change in plasma AST level at 1000 mg/kg, po administered for 5 consecutive days measured 24 hrs post final dosing (reference value: 45 +/- 11 U/L); type: toxicity, organism-based; parameters: dose 1000 mg/kg, route oral; conditions: in vivo
[9] = test system: Mus musculus; assay: Hepatotoxicity in Crlj:CD1(ICR) mouse assessed as change in plasma ALT level at 1000 mg/kg, po administered for 5 consecutive days measured 24 hrs post final dosing (reference value: 24 +/- 4 U/L); type: toxicity, organism-based; parameters: dose 1000 mg/kg, route oral; conditions: in vivo
[10] = test system: Mus musculus; assay: Hepatotoxicity in Crlj:CD1(ICR) mouse assessed as change in plasma ALT level at 2000 mg/kg, po administered for 5 consecutive days measured 24 hrs post final dosing (reference value: 24 +/- 4 U/L); type: toxicity, organism-based; parameters: dose 2000 mg/kg, route oral; conditions: in vivo
[11] = test system: Mus musculus; assay: Hepatotoxicity in Crlj:CD1(ICR) mouse assessed as change in plasma AST level at 500 mg/kg, po administered for 5 consecutive days measured 24 hrs post final dosing (reference value: 45 +/- 11 U/L); type: toxicity, organism-based; parameters: dose 500 mg/kg, route oral; conditions: in vivo
[12] = test system: Mus musculus; assay: Hepatotoxicity in Crlj:CD1(ICR) mouse assessed as change in plasma direct bilirubin level at 500 to 1000 mg/kg, po administered for 5 consecutive days measured 24 hrs post final dosing; type: toxicity, organism-based; parameters: dose 500-1000 mg/kg, route oral; conditions: in vivo
[13] = test system: Mus musculus; assay: Hepatotoxicity in Crlj:CD1(ICR) mouse assessed as change in plasma AST level at 500 to 1000 mg/kg, po administered for 5 consecutive days measured 24 hrs post final dosing; type: toxicity, organism-based; parameters: dose 500-1000 mg/kg, route oral; conditions: in vivo
[14] = test system: Mus musculus; assay: Hepatotoxicity in Crlj:CD1(ICR) mouse assessed as change in plasma total bilirubin level at 500 to 1000 mg/kg, po administered for 5 consecutive days measured 24 hrs post final dosing; type: toxicity, organism-based; parameters: dose 500-1000 mg/kg, route oral; conditions: in vivo

Chain of Mitogen-activated protein kinase 14 (Q16539 whole entry): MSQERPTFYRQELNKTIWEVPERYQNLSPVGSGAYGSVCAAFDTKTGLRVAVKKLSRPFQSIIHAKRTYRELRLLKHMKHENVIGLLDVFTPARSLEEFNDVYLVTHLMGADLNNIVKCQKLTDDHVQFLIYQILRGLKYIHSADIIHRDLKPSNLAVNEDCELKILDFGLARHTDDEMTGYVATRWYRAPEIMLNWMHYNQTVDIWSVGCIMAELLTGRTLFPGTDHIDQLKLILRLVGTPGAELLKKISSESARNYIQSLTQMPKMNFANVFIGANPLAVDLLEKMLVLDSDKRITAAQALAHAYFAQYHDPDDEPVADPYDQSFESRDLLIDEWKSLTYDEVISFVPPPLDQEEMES

Row | SMILES | IC50 [1] | IC50 [2] | further results
1 | Cc1ccc(-n2nc(C(C)(C)C)cc2NC(=O)NCc2cc(F)cc(Cl)c2Oc2ccnc(N3CCOCC3)n2)cc1 | 11 nM | 110 nM | –
2 | Cc1ccc(-n2nc(C(C)(C)C)cc2NC(=O)NCc2ccccc2Oc2ccnc(N3CCOCC3)n2)cc1 | 12 nM | 720 nM | inhibition in vivo at 50 mg/kg [3]: 65%
3 | Cc1ccc(-n2nc(C(C)(C)C)cc2NC(=O)NCc2cc(F)cc(C)c2Oc2ccnc(N3CCOCC3)n2)cc1 | 14 nM | – | –
4 | Cc1ccc(-n2nc(C(C)(C)C)cc2NC(=O)NCc2cc(Cl)ccc2Oc2ccnc(N3CCOCC3)n2)cc1 | 5 nM | 190 nM | inhibition in vivo at 100 mg/kg [4]: 81%
5 | Cc1ccc(-n2nc(C(C)(C)C)cc2NC(=O)NCc2cc(F)ccc2Oc2ccnc(N3CCOCC3)n2)cc1 | 4 nM | 230 nM | Activity [5]: 26 U/L; Activity [6]: 46 U/L; inhibition in vivo at 50 mg/kg [3]: 84%; ED50 [7]: 16 mg/kg; Activity [8]: 47 U/L; Activity [9]: 32 U/L; Activity [10]: 28 U/L; Activity [11]: 42 U/L
6 | Cc1ccc(-n2nc(C(C)(C)C)cc2NC(=O)Nc2ccc(OCCN3CCOCC3)c3ccccc23)cc1 [DORAMAPIMOD] | – | 600 nM | inhibition in vivo at 50 mg/kg [3]: 82%; Activity [12]: Toxic; Activity [13]: Toxic; Activity [14]: Toxic
7 | Cc1ccc(-n2nc(C(C)(C)C)cc2NC(=O)NCc2ccccc2Oc2ccnc(Cl)n2)cc1 | 20 nM | – | –
8 | Cc1ccc(-n2nc(C(C)(C)C)cc2NC(=O)NCc2cc(F)cc(F)c2Oc2ccnc(N3CCOCC3)n2)cc1 | 3 nM | 48 nM | –
9 | Cc1ccc(-n2nc(C(C)(C)C)cc2NC(=O)NCc2cc(C(F)(F)F)ccc2Oc2ccnc(N3CCOCC3)n2)cc1 | 35 nM | > 10000 nM | –
10 | Cc1ccc(-n2nc(C(C)(C)C)cc2NC(=O)NCc2ccccc2Oc2ccnc(N3CCCCC3)n2)cc1 | 13 nM | – | –
11 | Cc1ccc(-n2nc(C(C)(C)C)cc2NC(=O)NCc2cc(C)ccc2Oc2ccnc(N3CCOCC3)n2)cc1 | 13 nM | 970 nM | –
12 | Cc1ccc(-n2nc(C(C)(C)C)cc2NC(=O)NCc2ccccc2O)cc1 | 1500 nM | – | –
